N-glyco inh – N-linked glycosylation inhibition; D54 ERlucT glycosylation luciferase reporter, 24 h; percent of 100 nM tunicamycin response; reporter increase, % at 12.5 µM; 0.23% of 360,000 active;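 active = mean luciferase reporter signal, scaled so untreated is 0 and the glycosylation-blocking control 100, at or above a set limit in every replicate; inconclusive = mean reaches the limit but not every replicate does; inactive = mean below the limit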;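 note: luciferase carries N-glycosylation sites so blocking glycosylation raises the light; 0% = median of neutral control wells and 100% = median of 100 nM tunicamycin wells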
PAX8 inh HTS – inhibitors of PAX8 transcriptional activity in RMG-I cells | RMG-I TPO-luciferase reporter, SteadyGlo, 24 h | inhibition, % at 12.6 µM | 1.2% of 360,000 active;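 active = mean replicate inhibition at least 60% with every replicate also reaching 60%; inconclusive = only one of the two criteria is met; inactive = mean below 60% and not all replicates reaching 60%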;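 note: luciferase light reporting Pax8 driven TPO promoter activity; plate controls were median of neutral control wells for no effect and mitoxantrone controls for full effect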
PfHsp90 yeast 2 – inhibits growth of yeast expressing Plasmodium falciparum Hsp90; 0.32% of 310,000 active; S. cerevisiae expressing PfHsp90, BacTiter-Glo ATP, 48 h; yeast lacking PDR1 and PDR3 efflux regulators; inhibition, % at 9.4 µM;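 active = every replicate shows inhibition above about 80%, whatever the replicate mean, limit read from the data; inconclusive = mean inhibition reaches the set limit but some replicate falls short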;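 note: 0% = DMSO neutral controls and 100% = 20 µM radicicol positive controls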
Rtt109 Vps75 – blocks Candida albicans Rtt109/Vps75 acetyltransferase activity; 0.16% of 330,000 active; inhibition, % at 34.9 µM; purified Rtt109/Vps75, ThioGlo CoA-SH fluorescence, 4 h; AID 540336;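 active = inhibition of at least 50% in every replicate; inconclusive = best replicate reaches 50% inhibition but some replicates fall short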
Target sequence (Q5AAJ8 whole entry, looked up): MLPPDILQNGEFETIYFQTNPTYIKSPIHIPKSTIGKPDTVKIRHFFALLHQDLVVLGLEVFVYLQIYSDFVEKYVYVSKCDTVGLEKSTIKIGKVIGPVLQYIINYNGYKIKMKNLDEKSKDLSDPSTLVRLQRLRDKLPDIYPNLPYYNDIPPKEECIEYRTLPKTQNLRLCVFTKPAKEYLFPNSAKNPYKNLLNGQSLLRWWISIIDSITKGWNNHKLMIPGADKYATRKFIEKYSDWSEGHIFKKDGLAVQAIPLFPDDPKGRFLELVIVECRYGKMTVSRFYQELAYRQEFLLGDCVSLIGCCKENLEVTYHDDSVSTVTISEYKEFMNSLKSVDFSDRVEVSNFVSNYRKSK
Env fusion inh – inhibitors of HIV Env-mediated cell fusion; 1.1% of 360,000 active; inhibition, % at 12.3 µM; HeLa-JRFL Env/CEM21 cell fusion, luciferase;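 active = mean replicate inhibition score of at least 50 and every replicate individually at or above 50; inconclusive = only one of the two criteria met; inactive = mean below 50 and not all replicates reaching 50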;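 note: 0% = plate neutral controls and 100% = maraviroc near 300 nM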
Arrestin-AP2 inh – human beta-arrestin and AP2 interaction inhibition. AID 504490. FITC-arrestin peptide / GST-AP2 beads, flow cytometry; AP2 beta2 appendage carries R879A mutation. inhibition, % at 10 µM. 0.31% of 340,000 active;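 active = inhibition above a set limit, near 3 SD of compounds lacking own fluorescence, cut at about 54% in these data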;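 note: plate controls were DMSO wells for no effect and 5 µM unlabelled arrestin peptide for full effect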
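Test system: GST-tagged AP2 beta2-adaptin appendage (R879A) on 4 µm glutathione beads; also added: fluorescein-tagged arrestin peptide at 50 nM final; timing: 12 min plus 1 h, RT; signal: flow cytometry, FL1 (488/535 nm); read-out: percent drop in bead-associated FITC signal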
Active calls of the source: *; ? = inconclusive; / = no result shown; + = active, no number; [ ] = remark or other dose. The list is not random: actives were taken first. Their share in the collection is about 2.3%.

SMILES | N-glyco inh | PAX8 inh HTS | PfHsp90 yeast 2 | Rtt109 Vps75 | Env fusion inh | Arrestin-AP2 inh
C=CCOc1ccc(NC(=O)C(=O)NCCCn2ccnc2)cc1 | -4 | / | -1 | 16 | -64 | 12
C[C@H]1CCCCO[C@@H](CN(C)C(=O)Nc2ccc(C(F)(F)F)cc2)[C@@H](C)CN([C@@H](C)CO)C(=O)c2cc(NS(=O)(=O)c3cn(C)cn3)ccc2O1 | / | 91* | / | / | 22[16.7 µM] | /
O=C(O)/C=C/c1ccc([N+](=O)[O-])o1 | -3 | 31 | 10 | -2 | -1 | 10
CC(=O)C1=C(O)C(=O)N(CCc2ccccc2)C1c1ccccc1[N+](=O)[O-] (centres undefined) | 2 | 122* | -6 | 10 | / | -3
C[C@@H]1CCCCO[C@@H](CN(C)CC2CCCCC2)[C@@H](C)CN([C@@H](C)CO)C(=O)c2cc(NC(=O)Nc3ccc(F)cc3)ccc2O1 | / | -15 | / | / | 1[16.7 µM] | /
C[C@H](CO)N1C[C@H](C)[C@H](CN(C)S(=O)(=O)c2ccccc2F)OCc2ccccc2-c2c(n(C)c3ccccc23)C1=O | / | 9 | / | / | ? | /
FC(F)(F)c1nnc2c(Sc3ccc(Cl)cc3)nc3ccccc3n12 | 30* | 88* | / | 7 | -66 | 0
C[C@H]1CCCCO[C@@H](CN(C)Cc2ccc(C(F)(F)F)cc2)[C@@H](C)CN([C@@H](C)CO)C(=O)c2cc(NC(=O)Cc3ccccc3)ccc2O1 | / | 82* | / | / | 75*[16.7 µM] | /
c1coc(-c2nc3c4ccccc4ccn3c2Cc2ccsc2)c1 | / | -9 | / | / | 63* | /
O=C(C[C@@H]1C[C@@H]2c3cc(NC(=O)Nc4ccccc4)ccc3O[C@@H]2[C@@H](CO)O1)NCc1ccccc1 | / | -2 | / | / | 59*[16.7 µM] | /
N#C[C@@H]1[C@H](c2ccc(-c3cccc(F)c3)cc2)[C@H](CO)N1C(=O)NC1CCCC1 | / | 3 | / | / | 65*[16.7 µM] | /
COc1ccc(-c2cn[nH]c2N)c(OC)c1 | -9 | / | 13 | 0 | 81* | 1
C[C@H]1CN([C@@H](C)CO)C(=O)Cc2cc(NC(=O)CCCCCC(=O)Nc3ccccc3N)ccc2O[C@H]1CN(C)CC1CC1 | / | 17 | / | / | / | /
Cc1ccc(-c2nc(CS(=O)(=O)CC(=O)N3CCc4ccccc4C3)c(C)o2)cc1 | 2 | 25 | / | 4 | 24 | 9
COc1ccc([C@@H]2[C@@H]3C(=O)N(C(C)(C)C)C(=O)[C@@H]3[C@]3(Cc4ccccc4)C(=O)N(c4ccc(Br)cc4)C(=O)N23)cc1 | -1 | / | -4 | -5 | / | 18
Cc1ccc(S(=O)(=O)Nc2ccc3c(c2)C(=O)N([C@@H](C)CO)C[C@@H](C)[C@H](CN(C)C(=O)Nc2ccc(C(F)(F)F)cc2)OCCCC[C@@H](C)O3)cc1 | / | 40 | / | / | 19[16.7 µM] | /
CCOc1ccc(Nc2nc(N(C)c3ccccc3)nc(N)c2[N+](=O)[O-])cc1 | 36* | -8 | 1 | -4 | 1 | 10
C[C@@H]1CN([C@H](C)CO)C(=O)Cc2cc(NS(=O)(=O)c3ccc(Cl)cc3)ccc2O[C@H]1CN(C)Cc1ccc(Cl)c(Cl)c1 | / | -2 | / | / | 5[16.7 µM] | /
O=C(N/N=C/c1ccccn1)c1cc(-c2ccncc2)nc2ccccc12 | 41* | -12 | 6 | 5 | -10 | /
Cc1cc(C)cc(NC(=O)c2ccc(Cn3nc(C)c(Cl)c3C)o2)c1 | -2 | / | -38 | 1 | 49 | -5
CCC(=O)NCCc1nc(-c2ccccc2)no1 | -1 | -6 | 10 | 0 | 60* | 2
O=c1c2ccccc2ncn1CCCOc1ccccc1[N+](=O)[O-] | -1 | / | 13 | -8 | -69 | 1
C[C@@H]1CCCCO[C@H](CN(C)S(=O)(=O)c2ccccc2)[C@H](C)CN([C@H](C)CO)C(=O)c2cc(NC(=O)Nc3cccc4ccccc34)ccc2O1 | / | -14 | / | / | -85[16.7 µM] | /
CCCNC(=O)C[C@@H]1CC[C@H]2[C@@H](COc3ccc(NC(=O)c4ccccc4)cc3C(=O)N2C)O1 | / | 1 | / | / | 8[16.7 µM] | /
CC(C)NC(=O)N(C)C[C@@H]1OCCCC[C@@H](C)Oc2ccc(NC(=O)CCC(F)(F)F)cc2C(=O)N([C@H](C)CO)C[C@H]1C | / | 13 | / | / | 0[16.7 µM] | /
SMILES | N-glyco inh | PAX8 inh HTS | PfHsp90 yeast 2 | Rtt109 Vps75 | Env fusion inh | Arrestin-AP2 inh
C[n+]1c2n(c3ccccc31)N=C(c1ccc(-c3ccccc3)cc1)CS2 | 8 | 96* | -54 | 22 | 66* | -2
C[C@H](CO)N1C[C@H](C)[C@H](CN(C)Cc2cncnc2)Oc2cc(C#CC3CC3)ccc2S1(=O)=O | / | / | / | / | 13[16.7 µM] | /
C[C@@H]1CCCCO[C@@H](CN(C)Cc2ccc(Cl)c(Cl)c2)[C@H](C)CN([C@@H](C)CO)C(=O)c2cc(NC(=O)CCC(F)(F)F)ccc2O1 | / | 88* | / | / | -59[16.7 µM] | /
Cc1ccc(C(C)C)c(OCc2ccc(C(=O)N/N=C/c3cccc(O)c3O)cc2)c1 | -11 | 57 | 122* | 1 | -8 | 3
Cc1cccc(S(=O)(=O)N2CC[C@H]3[C@H](CO)Nc4ccc(-c5ccccc5F)cc4[C@H]32)c1 | / | 12 | / | / | / | /
O=C(NCC[C@@H]1CC[C@@H](NC(=O)c2ccc3c(c2)OCO3)[C@@H](CO)O1)Nc1cc(F)ccc1F | / | -17 | / | / | 1[16.7 µM] | /
COc1ccc(C2C3=C(CC(C)(C)CC3=O)Oc3ncn(Cc4ccccc4)c(=N)c32)cc1 (centres undefined) | -5 | / | -39 | 6 | 61* | 11
C[C@H]1CN([C@@H](C)CO)C(=O)c2cc(-c3ccccc3F)cnc2O[C@H]1CN(C)C(=O)c1cnccn1 | / | 5 | / | / | / | /
CNC[C@@H]1Oc2ccc(NC(=O)NC(C)C)cc2CC(=O)N([C@@H](C)CO)C[C@@H]1C | / | 92* | / | / | / | /
CN(c1cccc(NC(=O)CSc2ccc(Cl)cc2)c1)S(C)(=O)=O | 1 | / | -23 | -2 | 61* | 0
Cc1ccc(C(C)C)c(OCc2ccc(C(=O)N/N=C/c3ccc(O)c(O)c3)cc2)c1 | -3 | -2 | 5 | 2 | 15 | 1
COC(=O)C[C@@H]1CC[C@H]2[C@@H](COc3ccc(NC(=O)c4cc(F)cc(F)c4)cc3C(=O)N2C)O1 | / | 14 | / | / | -8[16.7 µM] | /
CC(=NNC(=S)N(Cc1ccccn1)Cc1ccccn1)c1cnccn1 | -13 | 21 | 110* | 2 | 18 | -10
Cc1ccc(S(=O)(=O)Nc2ccc3c(c2)C(=O)N([C@@H](C)CO)C[C@H](C)[C@H](CN(C)C(=O)CCC(F)(F)F)OCCCC[C@H](C)O3)cc1 | / | -1 | / | / | -33[16.7 µM] | /
c1nc(SSc2ncnc3nc[nH]c23)c2[nH]cnc2n1 | 106* | 19 | -53 | -1 | -6 | -14

Bioassay records as filed in PubChem BioAssay.
